# Measured values pooled from the literature.
# Compare with care: the assays were run in different laboratories.
# Target: Atypical kinase COQ8B, mitochondrial (COQ8B, Homo sapiens, UniProt Q96D53)
# Residues used in one study (Q96D53 1-544): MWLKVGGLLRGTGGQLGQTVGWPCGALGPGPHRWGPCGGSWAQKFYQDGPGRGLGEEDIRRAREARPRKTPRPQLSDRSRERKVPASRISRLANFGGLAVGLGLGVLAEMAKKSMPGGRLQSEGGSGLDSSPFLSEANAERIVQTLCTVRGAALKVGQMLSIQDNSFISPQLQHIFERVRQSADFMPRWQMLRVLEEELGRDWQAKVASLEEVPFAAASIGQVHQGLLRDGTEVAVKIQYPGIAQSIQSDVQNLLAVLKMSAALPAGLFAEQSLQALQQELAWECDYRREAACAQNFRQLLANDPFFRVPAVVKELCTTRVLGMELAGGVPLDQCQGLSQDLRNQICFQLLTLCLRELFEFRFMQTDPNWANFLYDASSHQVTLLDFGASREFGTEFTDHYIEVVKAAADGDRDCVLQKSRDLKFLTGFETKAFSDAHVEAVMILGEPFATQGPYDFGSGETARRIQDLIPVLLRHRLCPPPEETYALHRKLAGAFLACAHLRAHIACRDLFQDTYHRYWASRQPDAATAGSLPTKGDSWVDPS
SMILES,test,conditions,remaining binding [%]
COc1cnc(Nc2cccc(S(N)(=O)=O)c2)nc1N1CCN(c2ccccc2)CC1,"binding, competition with immobilised ligand",1 µM,85
Cc1cnc(Nc2ccc(C(=O)N3CCC(N4CCCC4)CC3)cc2)nc1-c1cc2ccccc2s1,"binding, competition with immobilised ligand",1 µM,34
N[C@H]1CCN(c2nccc(-c3cnn4ncccc34)n2)C1,binding,1 µM,74
Nc1ncc2c(n1)-c1c([nH]c3ccc(C#CC4CC4)cc13)CCCC2,"binding, competition with immobilised ligand",1 µM,90
FC(F)(F)Oc1cccc(-c2cnc3ccc(-c4ccncc4)nn23)c1,"cell-free assay, competition with immobilised ligand",5 µM,85
O=C(NS(=O)(=O)c1ccc(NCC2CCOCC2)c([N+](=O)[O-])c1)c1ccc(N2CCN(Cc3ccc(C(F)(F)F)cc3-c3ccc(Cl)cc3)CC2)cc1Oc1cnc2[nH]ccc2c1,"cell-free assay, competition with immobilised ligand",1 µM,90
C[C@H]1CCN(c2nccc(-c3cnn4ncccc34)n2)C1,binding,1 µM,92
CNC(=O)[C@@H]1CC[C@@H](n2c(-c3ccc4cnccc4c3)nc3ccc(C(=O)NCc4cccc(C(N)=O)c4)cc32)C1,"binding, competition with immobilised ligand",1 µM,99
Cc1nc(N2CC[C@@H](O)C2)ncc1-c1cc(C(F)(F)F)cc2[nH]ncc12,"cell-free assay, competition with immobilised ligand",1 µM,100
CN(C)c1nccc(-c2cnc3ncccn23)n1,binding,1 µM,75
O=C(c1ccc(Nc2nccc(-c3cc4ccccc4s3)n2)cc1)N1CCC(N2CCCC2)CC1,"binding, competition with immobilised ligand",1 µM,90
O=C(NCC1CCOCC1)c1n[nH]cc1NC(=O)c1c(F)cccc1F,"binding, competition with immobilised ligand",1 µM,85
C[C@@H]1CN(c2cc(-c3nn(C)c4ccc(OC5(C)CC5)cc34)ncn2)C[C@H](C)O1,"cell-free assay, competition with immobilised ligand",1 µM,100
c1cncc(-c2cccc(Nc3nccc(NC4CCCCC4)n3)c2)c1,"binding, competition with immobilised ligand",10 µM,24
CN(C(=O)c1ccccc1)c1cc(N(C)c2ccc3c(c2)CCc2ccc(C(=O)NCCN4CCOCC4)cc2C3=O)ccc1F,"cell-free assay, competition with immobilised ligand",1 µM,100
O=C(NCCCN1CCOCC1)c1ccc(Nc2nccc(-c3cc4ccccc4s3)n2)cc1,"binding, competition with immobilised ligand",1 µM,62
CS(=O)(=O)N1CCCC(NC(=O)[C@H](CCC2CCCCC2)NC(=O)c2ccc(CNC(=O)c3cnc4ccccn34)cc2)C1 (stereo partly shown),"cell-free assay, competition with immobilised ligand",0.1 µM,100
c1cnn2ncc(-c3ccnc(N4CCC45COC5)n3)c2c1,binding,1 µM,100
CS(=O)(=O)c1cc(C2(NC(=O)c3cncc4c3cnn4-c3ccc(F)cc3)CC2)ccn1,"cell-free assay, competition with immobilised ligand",1 µM,100
F[C@@H]1CCN(c2nccc(-c3cnn4ncccc34)n2)C1,binding,1 µM,79
CCCCN(CCCC)C(=O)CN1C[C@@H](c2cc(OC)c3c(c2)OCO3)[C@H](C(=O)O)[C@H]1CC(C)(C)CCC,"cell-free assay, competition with immobilised ligand",1 µM,80.2
CN(C)c1nccc(-c2cnn3ncccc23)n1,binding,1 µM,100
